Results from different studies.
Target: Insulin-like growth factor 1 receptor (IGF1R, Homo sapiens, UniProt P08069)

| Structure (SMILES) | test | conditions | measurement | value |
| --- | --- | --- | --- | --- |
| CC(C)(C)c1cc(C=C(C#N)C#N)cc(Br)c1O | enzyme activity, inhibitor | 0.5 µM | remaining activity | 96.6% |
| Nc1ncc(-c2nc(N3CCOCC3)nc(N3CCOCC3)n2)c(C(F)F)n1 | cell-free assay, competition with immobilised ligand | 10 µM | remaining binding | 78% |
| O=c1[nH]c2ccccc2n1C1CCN(Cc2ccc(-c3[nH]c4cc5ncnc5cc4nc3-c3ccccc3)cc2)CC1 | cell-free assay | 0.5 µM | remaining signal | 91.2% |
| COc1ncccc1-c1cnn2ccc(N3CCN(C(=O)OC(C)C)CC3)nc12 | binding, competition with immobilised ligand | 1 µM | remaining binding | 100% |
| Cn1cncc1[C@](O)(COc1ccc(C#N)cc1-c1ccc(OC(F)(F)F)cc1)c1ccc(C#N)cc1 | cell-free assay, competition with immobilised ligand | 1 µM | remaining binding | 92% |
| C#Cc1n[nH]c2c(-c3cn([C@@H](C)c4ccccc4)c(=O)[nH]c3=O)cc(F)cc12 | enzyme activity, inhibitor | 0.1 µM | inhibition | 7.8% |
| Cn1cc(-c2cccc(N3CCc4c(sc5c4CC(C)(C)C5)C3=O)c2CO)cc(Nc2ccncn2)c1=O | enzyme activity, inhibitor | 1 µM | inhibition | 3% |
| Cc1nn(C)cc1-c1nc2c(N3CCN(Cc4ccc(Cl)cc4)CC3)c(Cl)cnc2[nH]1 | binding, competition with immobilised ligand | 1 µM | remaining binding | 100% |
| Cn1cc(-c2cc(F)cc(N3CCn4c(cc5c4CCCC5)C3=O)c2CO)cc(Nc2ccc(N3CCN(C4COC4)CC3)cn2)c1=O | enzyme activity, inhibitor | 0.1 µM | inhibition | 4% |
| C#Cc1n[nH]c2c(-c3cn([C@@H](C)c4ccccn4)c(=O)[nH]c3=O)cc(F)cc12 | enzyme activity, inhibitor | 0.1 µM | inhibition | 8.7% |
